Results published in ChEMBL document CHEMBL1141693, “Discovery of benzoylpiperazines as a novel class of potent and selective GlyT1 inhibitors” (Bioorg Med Chem Lett, 2008).
Converted amounts (≈) assume the structure as drawn. The source made the active and inactive calls. The rule behind the calls is not given here.

Columns and labels:
[1] = molecular target: T1, Sodium- and chloride-dependent glycine transporter 1 (Homo sapiens, UniProt P48067); test: Inhibition of [3H]glycine uptake at human glycine transporter 1 expressed in CHO cells by scintillation counter; type: cell-based
T1 sequence (P48067 whole entry): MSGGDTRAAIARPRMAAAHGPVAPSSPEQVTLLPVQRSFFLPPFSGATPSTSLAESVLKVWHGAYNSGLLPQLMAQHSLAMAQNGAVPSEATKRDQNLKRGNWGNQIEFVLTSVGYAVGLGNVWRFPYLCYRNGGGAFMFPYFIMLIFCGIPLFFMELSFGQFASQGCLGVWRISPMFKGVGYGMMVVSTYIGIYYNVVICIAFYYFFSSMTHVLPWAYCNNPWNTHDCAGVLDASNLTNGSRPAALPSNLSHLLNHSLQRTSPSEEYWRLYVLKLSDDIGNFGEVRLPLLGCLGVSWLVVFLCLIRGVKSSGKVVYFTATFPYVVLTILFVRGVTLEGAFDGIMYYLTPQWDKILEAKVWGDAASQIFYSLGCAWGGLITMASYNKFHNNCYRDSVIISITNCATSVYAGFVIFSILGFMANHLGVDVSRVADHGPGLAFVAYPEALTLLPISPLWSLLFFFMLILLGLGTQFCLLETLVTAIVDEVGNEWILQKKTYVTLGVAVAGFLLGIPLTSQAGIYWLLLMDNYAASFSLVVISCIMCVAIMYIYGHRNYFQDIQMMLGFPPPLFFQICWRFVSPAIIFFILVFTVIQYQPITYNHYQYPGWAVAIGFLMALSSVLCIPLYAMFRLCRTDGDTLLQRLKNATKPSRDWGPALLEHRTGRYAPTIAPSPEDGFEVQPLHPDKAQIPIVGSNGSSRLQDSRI

Homo sapiens = organism: Homo sapiens; test: Selectivity ratio of IC50 for human glycine transporter 2 to IC50 for human glycine transporter 1
Procedure, shortened: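 [³H]-glycine uptake inhibition in cells transfected with human GlyT1 or human GlyT2 cDNA. Each EC50 is the average of at least two independent experiments. Selectivity is the ratio of GlyT2 EC50 to GlyT1 EC50.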

[2] = molecular target: T2, Sodium- and chloride-dependent glycine transporter 2 (Homo sapiens, UniProt Q9Y345); test: Inhibition of [3H]glycine uptake at human glycine transporter 2 expressed in CHO cells by scintillation counter; type: cell-based
T2 sequence (Q9Y345 whole entry): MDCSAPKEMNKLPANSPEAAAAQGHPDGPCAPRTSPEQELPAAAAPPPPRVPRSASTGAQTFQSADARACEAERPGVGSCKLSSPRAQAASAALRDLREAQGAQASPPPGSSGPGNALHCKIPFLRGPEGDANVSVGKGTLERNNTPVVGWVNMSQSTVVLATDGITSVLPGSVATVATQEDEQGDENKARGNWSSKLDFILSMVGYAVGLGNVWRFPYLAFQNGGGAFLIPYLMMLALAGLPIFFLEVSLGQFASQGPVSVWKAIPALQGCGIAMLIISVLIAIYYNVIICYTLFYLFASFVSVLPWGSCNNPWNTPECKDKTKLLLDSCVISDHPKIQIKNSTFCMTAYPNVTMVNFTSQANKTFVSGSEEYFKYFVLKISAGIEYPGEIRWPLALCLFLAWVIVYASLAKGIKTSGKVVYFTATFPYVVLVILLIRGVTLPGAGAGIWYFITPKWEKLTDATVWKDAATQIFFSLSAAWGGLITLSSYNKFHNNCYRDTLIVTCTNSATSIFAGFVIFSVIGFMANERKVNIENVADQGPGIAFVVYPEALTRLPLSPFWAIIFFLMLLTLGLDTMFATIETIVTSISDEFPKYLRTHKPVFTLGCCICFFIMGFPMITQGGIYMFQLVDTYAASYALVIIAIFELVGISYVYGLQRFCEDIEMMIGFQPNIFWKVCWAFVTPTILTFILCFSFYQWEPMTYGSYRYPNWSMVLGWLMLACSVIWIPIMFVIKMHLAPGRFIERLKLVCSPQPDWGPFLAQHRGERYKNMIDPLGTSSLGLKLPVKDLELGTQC
Procedure, shortened: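 [³H]-glycine uptake inhibition in cells transfected with human GlyT2 cDNA. EC50 is the average of at least two independent experiments.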

[3] = Aqueous solubility in phosphate buffer at pH 6.5 by lyophilization solubility assay; type: physicochemical
Procedure, shortened: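 Aqueous solubility was measured at pH 6.5 in a lyophilization solubility assay.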

[4] = Metabolic stability in mouse liver microsomes assessed as intrinsic clearance per […] of protein; type: ADME, Microsome
Procedure, shortened: (§1)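 Intrinsic clearance measured in liver microsomes from rat, mouse or human, expressed per mg microsomal protein.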

Liver microsomes [5] = test: Metabolic stability in human liver microsomes assessed as intrinsic clearance per […] of protein; type: ADME, Microsome; procedure, shortened: as §1
[6] = Membrane permeability by PAMPA; type: ADME; conditions: read-out: permeability
Procedure, shortened: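 PAMPA artificial-membrane permeation, reported as the permeation constant Pe in 10^-6 cm/s.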

Liver microsomes [7] = test: Metabolic stability in rat liver microsomes assessed as intrinsic clearance per […] of protein; type: ADME, Microsome; procedure, shortened: as §1
[8] = molecular target: Acetylcholinesterase (Homo sapiens) (UniProt P22303); test: Inhibition of acetylcholinesterase at 10 uM
Chain of Acetylcholinesterase (Homo sapiens) (P22303 whole entry): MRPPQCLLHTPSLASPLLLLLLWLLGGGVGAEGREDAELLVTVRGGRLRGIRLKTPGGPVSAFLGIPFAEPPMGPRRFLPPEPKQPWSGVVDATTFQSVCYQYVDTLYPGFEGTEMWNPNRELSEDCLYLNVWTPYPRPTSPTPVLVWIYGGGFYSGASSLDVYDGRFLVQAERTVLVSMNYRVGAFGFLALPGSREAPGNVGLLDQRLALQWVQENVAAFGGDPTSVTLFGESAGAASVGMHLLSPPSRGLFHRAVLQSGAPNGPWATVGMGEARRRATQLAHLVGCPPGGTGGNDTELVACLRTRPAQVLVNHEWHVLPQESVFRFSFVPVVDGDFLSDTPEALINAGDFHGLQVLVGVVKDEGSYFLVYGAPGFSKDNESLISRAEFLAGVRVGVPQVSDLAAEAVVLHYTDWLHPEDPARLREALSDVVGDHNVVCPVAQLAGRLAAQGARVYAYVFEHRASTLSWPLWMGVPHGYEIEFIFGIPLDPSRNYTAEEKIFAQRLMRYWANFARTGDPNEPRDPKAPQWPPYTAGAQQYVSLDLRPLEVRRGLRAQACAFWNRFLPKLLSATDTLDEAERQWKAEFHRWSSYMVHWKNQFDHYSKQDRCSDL
Procedure, shortened: (§2)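 Run within an outsourced CEREP selectivity screen of 80 targets (transmembrane and soluble receptors, enzymes, ion channels, monoamine transporters). The compound was tested at a single concentration and the read-out was percent inhibition of each target.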

[9] = molecular target: T3, Catechol O-methyltransferase (Homo sapiens) (UniProt P21964); test: Inhibition of catechol-O-methyl transferase at 10 uM; procedure, shortened: as §2
T3 sequence (whole entry): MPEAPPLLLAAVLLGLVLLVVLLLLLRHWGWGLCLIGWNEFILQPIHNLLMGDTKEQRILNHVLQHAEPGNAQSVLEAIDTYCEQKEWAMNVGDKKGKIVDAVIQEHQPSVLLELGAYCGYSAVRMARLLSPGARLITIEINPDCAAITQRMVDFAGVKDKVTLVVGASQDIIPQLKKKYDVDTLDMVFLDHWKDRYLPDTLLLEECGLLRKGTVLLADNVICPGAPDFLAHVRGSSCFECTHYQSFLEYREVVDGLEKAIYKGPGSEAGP

MAO-A = molecular target: T4, MAO-A (Homo sapiens, UniProt P21397); test: Inhibition of MAOA at 10 uM
T4 sequence (P21397 whole entry): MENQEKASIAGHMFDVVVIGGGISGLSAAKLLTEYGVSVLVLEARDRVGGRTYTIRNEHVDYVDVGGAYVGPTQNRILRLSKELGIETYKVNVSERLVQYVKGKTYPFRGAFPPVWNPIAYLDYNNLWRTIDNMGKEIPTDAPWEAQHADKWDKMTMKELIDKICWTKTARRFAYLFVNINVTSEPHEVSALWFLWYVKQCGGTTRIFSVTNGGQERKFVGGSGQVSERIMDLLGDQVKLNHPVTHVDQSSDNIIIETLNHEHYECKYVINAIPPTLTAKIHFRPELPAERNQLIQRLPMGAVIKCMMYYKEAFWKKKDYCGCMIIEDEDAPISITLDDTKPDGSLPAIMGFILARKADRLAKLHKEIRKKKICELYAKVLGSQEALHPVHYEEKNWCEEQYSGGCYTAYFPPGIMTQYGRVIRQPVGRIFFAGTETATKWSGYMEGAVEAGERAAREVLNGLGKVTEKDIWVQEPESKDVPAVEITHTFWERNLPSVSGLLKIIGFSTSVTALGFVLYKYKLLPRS
Procedure, shortened: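 CEREP selectivity screen across a panel of 80 targets (receptors, enzymes, ion channels, monoamine transporters). Percent inhibition was read at a single test concentration.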

[10] = Inhibition of phosphodiesterase at 10 uM
Procedure, shortened: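 CEREP selectivity panel of 80 targets: transmembrane and soluble receptors, enzymes, ion channels and monoamine transporters. Single test concentration of 10 µM; read-out is percent inhibition.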

[11] = Fraction unbound in mouse plasma at 10 mg/kg, po; type: ADME, organism-based; design: dose 10 mg/kg, route oral
[12] = Cmax in mouse plasma at 10 mg/kg, po; type: ADME, organism-based; design: dose 10 mg/kg, route oral
[13] = Oral bioavailability in mouse at 10 mg/kg; type: ADME, organism-based; conditions: in vivo
[14] = Clearance in mouse at 2 mg/kg, iv; type: ADME, organism-based; design: dose 2 mg/kg, route intravenous; conditions: in vivo
[15] = Volume of distribution at steady state in mouse at 2 mg/kg, iv; type: ADME, organism-based; design: dose 2 mg/kg, route intravenous; conditions: in vivo, read-out: Vdss
[16] = Half life in mouse at 10 mg/kg, po; type: ADME, organism-based; design: dose 10 mg/kg, route oral; conditions: in vivo
[17] = molecular target: T5, Sodium- and chloride-dependent glycine transporter 2 (Homo sapiens) (UniProt Q9Y345); test: Inhibition of [3H]glycine uptake at human glycine transporter 2 expressed in CHO cells at 30 uM by scintillation counter; type: cell-based
T5 sequence (whole entry): T2 sequence (Q9Y345 whole entry)

Cytochrome P450 2D6 = Cytochrome P450 2D6 (Homo sapiens, UniProt P10635); test: Inhibition of CYP2D6; type: ADME
Chain of Cytochrome P450 2D6 (P10635 whole entry): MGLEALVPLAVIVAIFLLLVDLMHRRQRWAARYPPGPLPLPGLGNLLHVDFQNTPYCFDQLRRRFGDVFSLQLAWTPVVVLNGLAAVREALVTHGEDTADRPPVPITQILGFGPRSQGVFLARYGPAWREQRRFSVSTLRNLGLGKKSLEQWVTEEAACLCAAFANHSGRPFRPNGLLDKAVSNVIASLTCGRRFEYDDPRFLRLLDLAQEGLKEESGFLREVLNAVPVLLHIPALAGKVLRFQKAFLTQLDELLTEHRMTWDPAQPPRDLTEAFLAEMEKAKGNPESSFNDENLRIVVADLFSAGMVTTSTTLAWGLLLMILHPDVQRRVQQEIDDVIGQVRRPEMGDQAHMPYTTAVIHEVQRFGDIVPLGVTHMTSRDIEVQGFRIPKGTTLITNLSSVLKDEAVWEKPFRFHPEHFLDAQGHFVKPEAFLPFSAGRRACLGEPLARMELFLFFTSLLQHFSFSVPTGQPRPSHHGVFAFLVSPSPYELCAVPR

[18] = Ratio of drug level in brain to plasma in mouse at 10 mg/kg, po; type: ADME, organism-based; design: dose 10 mg/kg, route oral; conditions: read-out: BPR
Procedure, shortened: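 Mouse pharmacokinetics after a 10 mg/kg oral dose. Brain/plasma ratio taken from brain Cmax (ng/g) and plasma Cmax (ng/mL). Values are the average of two independent experiments.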

[19] = Cmax in mouse brain at 10 mg/kg, po; type: ADME, organism-based; design: dose 10 mg/kg, route oral

| SMILES | EC50 [1] | Ratio EC50 (Homo sapiens) | EC50 [2] | solubility [3] | clearance (Liver microsomes [5]) | Papp [6] | other results |
| --- | --- | --- | --- | --- | --- | --- | --- |
| CC(=O)c1ccc(N2CCN(C(=O)c3cc(C(F)(F)F)ccc3N3CCOCC3)CC2)c(F)c1 | 26000 nM | 0.4 | 11000 nM |  |  |  |  |
| CC(C)Oc1ccc(S(C)(=O)=O)cc1C(=O)N1CCN(c2ccc(C(F)(F)F)cc2)CC1 | 82 nM |  |  | 62 µg/mL (≈ 132 µM) | 0 µL/min/mg |  | clearance [4]: 0 µL/min/mg |
| CNS(=O)(=O)c1ccc(N2CCOCC2)c(C(=O)N2CCN(c3ccc(C(C)=O)cc3F)CC2)c1 | 100 nM | > 300 | > 30000 nM | 30 µg/mL (≈ 59.5 µM) | 43 µL/min/mg | 5.3 ×10⁻⁶ cm/s | clearance (Liver microsomes [7]): 106 µL/min/mg |
| CC(=O)c1ccc(N2CCN(C(=O)c3cc(S(C)(=O)=O)ccc3N3CCOCC3)CC2)c(F)c1 | 70 nM | > 417 | > 30000 nM | 30 µg/mL (≈ 61.3 µM) | 26 µL/min/mg | 3.1 ×10⁻⁶ cm/s | inhibition [8]: < 20%; clearance (Liver microsomes [7]): 40 µL/min/mg; inhibition [9]: < 20%; inhibition at 10 µM (MAO-A): < 20%; inhibition [10]: < 20% |
| CS(=O)(=O)c1ccc(OCC2CC2)c(C(=O)N2CCN(c3ccc(C#N)cc3F)CC2)c1 | 16 nM |  |  | 31 µg/mL (≈ 67.8 µM) | 4 µL/min/mg | 3.2 ×10⁻⁶ cm/s | fraction unbound [11]: 0.12; Cmax [12]: 3880 ng/mL; bioavailability [13]: 100%; clearance [14]: 9.5 mL/min/kg; Vd [15]: 2.8 L/kg; half-life [16]: 5.8 h; clearance [4]: 9 µL/min/mg; Activity [17]: inactive; IC50 (Cytochrome P450 2D6): > 29100 nM; Kp [18]: 0.1; Cmax [19]: 373 ng/g |
| CC(=O)c1ccc(N2CCN(C(=O)c3cc(Br)ccc3N3CCOCC3)CC2)c(F)c1 | > 30000 nM | < 0.2 | 5100 nM |  |  |  |  |
| O=C(c1cc([N+](=O)[O-])ccc1N1CCOCC1)N1CCN(c2cccc(Cl)c2)CC1 | 700 nM |  | 3100 nM |  |  |  |  |
| CS(=O)(=O)c1ccc(N2CCOCC2)c(C(=O)N2CCN(c3ccc(C(F)(F)F)cc3)CC2)c1 | 45 nM |  |  | 3 µg/mL (≈ 6.03 µM) | 10 µL/min/mg |  | clearance [4]: 15 µL/min/mg |
| CC(=O)c1ccc(N2CCN(C(=O)c3cc([N+](=O)[O-])ccc3N3CCOCC3)CC2)c(F)c1 | 15 nM | 320 | 4800 nM | 9 µg/mL (≈ 19.7 µM) | 35 µL/min/mg | 4.7 ×10⁻⁶ cm/s | clearance (Liver microsomes [7]): 106 µL/min/mg |
| Cc1cccc(N2CCN(C(=O)c3cc([N+](=O)[O-])ccc3N3CCOCC3)CC2)c1 | 1100 nM |  | 4000 nM |  |  |  |  |
| CC(=O)c1ccc(N2CCN(C(=O)c3cc(S(C)(=O)=O)ccc3SC(C)C)CC2)c(F)c1 | 15 nM |  | > 30000 nM |  |  |  |  |
| CCCS(=O)(=O)c1ccc(N2CCOCC2)c(C(=O)N2CCN(c3ccc(C(C)=O)cc3F)CC2)c1 | 1600 nM |  | > 30000 nM |  |  |  |  |
| CC(=O)c1ccc(N2CCN(C(=O)c3cc(C#N)ccc3N3CCOCC3)CC2)c(F)c1 | 180 nM | 72 | 13000 nM | < 1 µg/mL | 31 µL/min/mg | 6.1 ×10⁻⁶ cm/s | clearance (Liver microsomes [7]): 53 µL/min/mg |
| O=C(c1cc([N+](=O)[O-])ccc1N1CCOCC1)N1CCN(c2ccc(C(F)(F)F)cc2F)CC1 | 41 nM |  | 29000 nM |  |  |  |  |
| N#Cc1ccc(N2CCN(C(=O)c3cc([N+](=O)[O-])ccc3N3CCOCC3)CC2)c(F)c1 | 30 nM |  | 4300 nM |  |  |  |  |
| CC(=O)c1ccc(N2CCN(C(=O)c3cc(S(N)(=O)=O)ccc3N3CCOCC3)CC2)c(F)c1 | 120 nM | > 250 | > 30000 nM | 308 µg/mL (≈ 628 µM) | 31 µL/min/mg | 3.3 ×10⁻⁶ cm/s |  |
| O=C(c1cc([N+](=O)[O-])ccc1N1CCOCC1)N1CCN(c2ccccc2C(F)(F)F)CC1 | 7100 nM |  | > 30000 nM |  |  |  |  |
